Activity data for two molecules are collected here from ChEMBL document CHEMBL3580644, “Synthesis of piperlongumine analogues and discovery of nuclear factor erythroid 2-related factor 2 (Nrf2) activators as potential neuroprotective agents” (J Med Chem, 2015).

The nature of data set [1]: Cytotoxicity against human L02 cells assessed as reduction in cell viability at 20 uM to 100 uM incubated for 24 hrs by MTT assay. The format is cell-based. Conditions: l02, 24 h. (In general: Formazan colour is commonly taken as a measure of viable cells.)
Data set [2] relates to PC-12. Put plainly: Cytoprotection activity against 6-OHDA-induced oxidative stress in rat PC12 cells assessed as TrxR1 activity at pre-incubated for 24 hrs before 6-OHDA exposure for 12 hrs by Escherichia coli Trx based assay. The class given is functional, cell-based. An outline of the steps:
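Cellular TrxR activity: extract with 20 μg protein incubated 30 min at 37 °C in 100 mM Tris-HCl pH 7.4 containing 0.3 mM insulin, 660 μM NADPH, 3 mM EDTA, 4 μM E. coli Trx; stopped with 1 mM DTNB in 6 M guanidine-HCl pH 8.0; A412 minus Trx-free blank; % of DMSO control.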

Data set [3] concerns PC-12. Put plainly: Induction of antioxidant genes expression in rat PC12 cells assessed as increase in TrxR1 mRNA level at 20 uM incubated for 12 hrs by qRT-PCR method. The class given is functional, cell-based. Summed up:
(§1)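 PC12 cells, 1×10^6 per 60-mm dish, 1 day, then 20 μM compound for 0, 3, 6 and 12 h; total RNA isolated, quantified by 260/280 absorbance; mRNA by real-time RT-PCR normalized to GAPDH; mean ± SD of three independent experiments versus 0 h.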
(Quantitative PCR measures a nucleic acid by following its amplification.)

Data set [4] concerns PC-12. Put plainly: Cytoprotection activity against 6-OHDA-induced cytotoxicity in rat PC12 cells assessed as cell viability at 10 and 20 uM pre-incubated for 24 hrs before 6-OHDA exposure for 12 hrs in presence of shNrf2 by MTT assay. The class given is functional, cell-based.
The nature of data set [5]: Antioxidant activity assessed as ABTS radical scavenging activity at 20 uM incubated for 30 mins by spectrophotometry. The format is physicochemical. Particulars: 0.5 h.
Data set [6] deals with PC-12. Put plainly: Cytoprotection activity against H2O2-induced apoptosis in rat PC12 cells assessed as reduction in apoptotic nuclei levels at 10 and 20 uM pre-incubated for 24 hrs before H2O2 exposure for 5 hrs by Hoechst 33342 staining based fluorescent microscopy. The class given is functional, cell-based. Summed up:
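PC12 cells seeded 2×10^5/well, grown 1 day, pretreated with compound 24 h, then medium replaced with fresh medium containing 200 μM 6-OHDA or 500 μM H2O2 for 5 h; Hoechst 33342 added at 5 μg/mL final; condensed, brightly fluorescent nuclei counted as apoptotic under fluorescence microscopy.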

Data set [7] concerns PC-12. Briefly: Cytoprotection activity against 6-OHDA-induced apoptosis in rat PC12 cells assessed as reduction in caspase-3 activation at 10 and 20 uM pre-incubated for 24 hrs before 6-OHDA exposure for 24 hrs by colorimetric assay. The format is functional, cell-based. Summed up:
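Lysed in RIPA buffer (pH 7.5), protein by Bradford; caspase-3 measured colorimetrically with Ac-DEVD-pNA substrate, expressed as % of control; mean ± SD, three independent experiments.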

Data set [8] can be described thus: Cytotoxicity against rat PC12 cells assessed as reduction in cell viability at 20 uM incubated for 24 hrs by MTT assay. The format is cell-based. Conditions: pc-12, 24 h.
In data set [9] the test system is PC-12. Briefly: Cytoprotection activity against 6-OHDA-induced cytotoxicity in rat PC12 cells assessed as cell viability at 10 and 20 uM pre-incubated for 24 hrs before 6-OHDA exposure for 12 hrs by LDH release assay. The class given is functional, cell-based. For orientation: LDH leaks from cells whose membrane has failed.
Data set [10] deals with PC-12. Put plainly: Reduction in cytosolic Nrf2 protein level in rat PC12 cells at 20 uM incubated for 2 to 8 hrs by Western blotting method. The class given is functional, cell-based. An outline of the steps:
(§2)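 Seeded at 1×10^6 cells per 60-mm dish for 24 h, PC12 cells were treated with 20 μM compound for 0, 2, 4 and 8 h. Whole-cell, cytosolic and nuclear protein extracts were then prepared and Nrf2 probed by Western blot.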

Data set [11] deals with T1, Nuclear factor erythroid 2-related factor 2 (Rattus norvegicus) (UniProt O54968).
T1 sequence (whole entry): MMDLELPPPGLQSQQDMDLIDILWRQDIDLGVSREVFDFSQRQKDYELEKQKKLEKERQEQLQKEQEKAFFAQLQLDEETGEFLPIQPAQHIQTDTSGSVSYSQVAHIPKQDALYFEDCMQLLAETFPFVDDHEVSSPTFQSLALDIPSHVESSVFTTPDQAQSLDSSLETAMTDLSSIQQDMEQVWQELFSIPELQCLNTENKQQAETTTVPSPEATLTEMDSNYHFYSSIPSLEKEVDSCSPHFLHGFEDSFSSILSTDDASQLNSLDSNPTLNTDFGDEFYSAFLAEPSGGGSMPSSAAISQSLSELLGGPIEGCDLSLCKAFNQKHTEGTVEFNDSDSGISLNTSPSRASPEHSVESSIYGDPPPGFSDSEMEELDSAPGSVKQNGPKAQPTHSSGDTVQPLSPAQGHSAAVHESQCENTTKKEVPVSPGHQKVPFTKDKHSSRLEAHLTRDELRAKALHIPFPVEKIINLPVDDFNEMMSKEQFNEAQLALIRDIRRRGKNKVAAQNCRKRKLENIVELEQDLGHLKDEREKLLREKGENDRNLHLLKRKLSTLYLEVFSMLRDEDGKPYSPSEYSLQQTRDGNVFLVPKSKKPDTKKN
Put plainly: Induction of Nrf2-mediated antioxidant genes expression in rat PC12 cells assessed as increase in NQO1 protein expression at 10 and 20 uM incubated for 20 hrs by Western blotting method. The format is cell-based. Conditions: PC-12.

Data set [12] relates to PC-12. Put plainly: Cytoprotection activity against H2O2-induced cytotoxicity in rat PC12 cells assessed as cell viability at 10 and 20 uM pre-incubated for 24 hrs before H2O2 exposure for 12 hrs by LDH release assay. The class given is functional, cell-based.
For data set [13], the system named is PC-12. Put plainly: Induction of antioxidant genes expression in rat PC12 cells assessed as increase in Trx1 mRNA level at 20 uM incubated for 12 hrs by qRT-PCR method. The class given is functional, cell-based. An outline of the steps:
as §1

Data set [14] has as its system PC-12. Briefly: Cytoprotection activity against 6-OHDA-induced oxidative stress in rat PC12 cells assessed as reduction in ROS generation at 10 and 20 uM pre-incubated for 24 hrs before 6-OHDA exposure for 5 hrs by DCFH-DA dye based fluorescent microscopy. The class given is functional, cell-based.
For data set [15], the system named is PC-12. Briefly: Induction of antioxidant genes expression in rat PC12 cells assessed as increase in TrxR1 activity at 10 and 20 uM incubated for 20 hrs by TRFS-green dye based fluorescent microscopy. The format is functional, cell-based. An outline of the steps:
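PC12 cells 2×10^5/well, 24 h, then compound 20 h; TRFS-green added to 10 μM final and incubated 4 h at 37 °C in the dark; green fluorescence intensity imaged by fluorescence microscopy as relative cellular TrxR activity.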

For data set [16], the system named is PC-12. Put plainly: Induction of antioxidant genes expression in rat PC12 cells assessed as increase in GCLM mRNA level at 20 uM incubated for 6 hrs by qRT-PCR method. The format is functional, cell-based. An outline of the steps: as §1
Data set [17] has as its system PC-12. Put plainly: Induction of total Nrf2 protein expression in rat PC12 cells at 20 uM incubated for 2 to 8 hrs by Western blotting method. The class given is functional, cell-based. An outline of the steps: as §2
The nature of data set [18]: Antioxidant activity assessed as DPPH radical scavenging activity at 20 uM incubated for 30 mins by spectrophotometry. The format is physicochemical. Particulars: 0.5 h.
Data set [19] has as its system PC-12. Briefly: Induction of antioxidant genes expression in rat PC12 cells assessed as increase in TrxR1 mRNA level at 20 uM incubated for 3 hrs by qRT-PCR method. The format is functional, cell-based. Summed up: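 PC12 cells (1×10^6 per 60-mm dish) seeded 1 day, then exposed to 20 μM compound for 0, 3, 6 and 12 h. Total RNA isolated and quantified by 260/280 absorbance. Transcripts measured by qRT-PCR, normalized to GAPDH internal control, compared against 0 h control. Means ± SD of three independent experiments.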

Activity calls are given as the source filed them. The calls are words filed in the database; no cut-off is given here.

Take `COc1ccc(/C=C/C(=O)N2CCCC2=O)cc1`: the Activity entry in data set [1] was “Non-toxic”; in data set [5], “Not Active”; in data set [7] it was “Dose-dependent effect”; in [8], “Non-toxic”; in data set [14], “Dose-dependent effect”; in [18] it was “Not Active”. For the same molecule, the outcome in [2], in [3], in [6], in data set [9], in [10] and in data set [11] was Active. For the same molecule, the result in [12], in data set [13], in data set [15], in data set [16], in data set [17] and in data set [19] was Active. Besides, in data set [4], the result was inactive.

For `COc1cc(/C=C/C(=O)N2CCCCC2=O)cc(OC)c1OC`, the Activity result was “Non-toxic” in data set [1]; “Not Active” in data set [5]; “Dose-dependent effect” in data set [7]; “Non-toxic” in [8]; “Dose-dependent effect” in data set [14]; “Not Active” in [18]. Moreover, the result in data set [2], in data set [3], in [6], in data set [9], in data set [10] and in data set [11] was Active. Besides, the result in data set [12], in data set [13], in [15], in data set [16], in data set [17] and in data set [19] was Active. In addition, in data set [4], the result was inactive.
